In ChEMBL document CHEMBL4219132, “Sulfamic acid promoted one-pot synthesis of phenanthrene fused-dihydrodibenzo-quinolinones: Anticancer activity, tubulin polymerization inhibition and apoptosis inducing studies” (Bioorg Med Chem, 2018):
Activity calls are given as the source filed them. The calls are words filed in the database; no cut-off is given here.

What was measured:
A549 [1] = assay: Cytotoxicity against human A549 cells assessed as cell growth inhibition after 48 hrs by MTT assay; format: functional, cell-based; conditions: A549, 48 h
Outline: (§1)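 MTT assay. Cells were seeded at 1×10^4 per well in their medium with 10% FBS and allowed 24 h at 37 °C. Compound diluted in medium was added alongside a vehicle control and left for 48 h. MTT (0.5 mg/mL) was then added for 4 h, formazan dissolved in DMSO, and absorbance read at 570 nm. IC50 is the concentration inhibiting 50% of cells.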

A549 [2] = assay: Induction of apoptosis in human A549 cells assessed as necrotic cells at 2.5 uM after 48 hrs by Annexin-V/propidium iodide staining based flow cytometry (reference value: 0.63%); format: functional
A549 [3] = assay: Induction of apoptosis in human A549 cells assessed as viable cells at 2.5 uM after 48 hrs by Annexin-V/propidium iodide staining based flow cytometry (reference value: 93.39%); format: functional; conditions: A549, 48 h, read-out: Activity
A549 [4] = assay: Induction of apoptosis in human A549 cells assessed as viable cells at 10 uM after 48 hrs by Annexin-V/propidium iodide staining based flow cytometry (reference value: 93.39%); format: functional; conditions: A549, 48 h, read-out: Activity
A549 [5] = assay: Induction of apoptosis in human A549 cells assessed as early apoptotic cells at 10 uM after 48 hrs by Annexin-V/propidium iodide staining based flow cytometry (reference value: 5.27%); format: functional
A549 [6] = assay: Induction of ROS generation in human A549 cells after 24 hrs by DCFDA dye-based fluorescent microscopy; format: functional, cell-based
Outline: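 A549 cells (1×10^6 cells/mL) were left to adhere overnight, then treated 24 h with 1.25, 2.5, 5.0 or 10.0 μM. Medium was replaced with medium containing 10 μM DCFDA for 30 min in the dark. Fluorescence was read on a plate reader (ex 488/em 525 nm) and cells were imaged by fluorescence microscopy. NAC and H2O2 (positive control) were included. Mean ± SEM, n=3.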

A549 [7] = assay: Induction of apoptosis in human A549 cells assessed as cell shrinkage at 10 uM after 48 hrs by AO/EB double staining based fluorescence microscopy; format: functional
Outline: (§2)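 A549 cells (1×10^6 cell/ml) were treated with different concentrations for 48 h at 37 °C in 5% CO2. Acridine orange and ethidium bromide (10 μg/mL each) were added, and after 10 min cells were viewed by fluorescence microscopy (ex 488/em 550 nm) at 200x.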

A549 [8] = assay: Induction of apoptosis in human A549 cells assessed as apoptotic body formation at 10 uM after 48 hrs by AO/EB double staining based fluorescence microscopy; format: functional, cell-based; outline: as §2
PC-3 = assay: Cytotoxicity against human PC3 cells assessed as cell growth inhibition after 48 hrs by MTT assay; format: functional, cell-based; conditions: PC-3, 48 h; outline: as §1
A549 [9] = assay: Induction of apoptosis in human A549 cells assessed as horse-shoe shaped nuclei at 1.25 to 10 uM after 48 hrs by DAPI staining-based fluorescence microscopy; format: functional, cell-based
Outline: (§3)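 A549 cells were treated for 48 h, washed with PBS, and permeabilised with 0.1% Tween 20 for 10 min. They were stained with 1 μM DAPI and viewed by fluorescence microscopy (ex 359/em 461 nm, DAPI filter) at 200X.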

HT-29 = assay: Cytotoxicity against human HT-29 cells assessed as cell growth inhibition after 48 hrs by MTT assay; format: functional, cell-based; conditions: HT-29, 48 h; outline: as §1
A549 [10] = assay: Induction of apoptosis in human A549 cells assessed as early apoptotic cells at 1.25 uM after 48 hrs by Annexin-V/propidium iodide staining based flow cytometry (reference value: 5.27%); format: functional
A549 [11] = assay: Induction of apoptosis in human A549 cells assessed as viable cells at 1.25 uM after 48 hrs by Annexin-V/propidium iodide staining based flow cytometry (reference value: 93.39%); format: functional; conditions: A549, 48 h, read-out: Activity
A549 [12] = assay: Cell cycle arrest in human A549 cells assessed as accumulation at sub G1 phase after 48 hrs by propidium iodide-staining based flow cytometry; format: functional
A549 [13] = assay: Induction of apoptosis in human A549 cells after 48 hrs by Annexin-V/propidium iodide staining based flow cytometry; format: functional, cell-based
A549 [14] = assay: Induction of apoptosis in human A549 cells assessed as early apoptotic cells at 2.5 uM after 48 hrs by Annexin-V/propidium iodide staining based flow cytometry (reference value: 5.27%); format: functional
A549 [15] = assay: Induction of apoptosis in human A549 cells assessed as late apoptotic cells at 2.5 uM after 48 hrs by Annexin-V/propidium iodide staining based flow cytometry (reference value: 0.71%); format: functional
A549 [16] = assay: Induction of apoptosis in human A549 cells assessed as viable cells at 5 uM after 48 hrs by Annexin-V/propidium iodide staining based flow cytometry (reference value: 93.39%); format: functional; conditions: A549, 48 h, read-out: Activity
A549 [17] = assay: Induction of apoptosis in human A549 cells assessed as late apoptotic cells at 10 uM after 48 hrs by Annexin-V/propidium iodide staining based flow cytometry (reference value: 0.71%); format: functional
A549 [18] = assay: Induction of mitochondrial membrane potential loss in human A549 cells assessed as increase in depolarized cell population after 24 hrs by JC-1-dye based flow-cytometry
A549 [19] = assay: Cell cycle arrest in human A549 cells assessed as accumulation at G2/M phase at 10 uM after 48 hrs by propidium iodide-staining based flow cytometry (reference value: 34.25 +/- 5.75%); format: functional
[20] = Inhibition of pig brain tubulin polymerization assessed as reduction in tubulin assembly by fluorescence-based assay; parameters: species or system Sus scrofa
Outline: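 Kit assay with porcine brain tubulin (2 mg/mL) in 80 mM PIPES pH 6.9, 2.0 mM MgCl2, 0.5 mM EGTA, 1.0 mM GTP and glycerol. Test compound was used at final 10, 5, 2.5 or 1.25 μM. Polymerization was followed for 1 h at 37 °C by fluorescence reporter incorporation (ex 360/em 440 nm). Runs were in duplicate, and IC50 is the concentration inhibiting 50% of assembly versus control.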

A549 [21] = assay: Induction of apoptosis in human A549 cells assessed as late apoptotic cells at 1.25 uM after 48 hrs by Annexin-V/propidium iodide staining based flow cytometry (reference value: 0.71%); format: functional
A549 [22] = assay: Induction of apoptosis in human A549 cells assessed as necrotic cells at 5 uM after 48 hrs by Annexin-V/propidium iodide staining based flow cytometry (reference value: 0.63%); format: functional
DU-145 = assay: Cytotoxicity against human DU145 cells assessed as cell growth inhibition after 48 hrs by MTT assay; format: functional, cell-based; conditions: DU-145, 48 h; outline: as §1
A549 [23] = assay: Induction of apoptosis in human A549 cells assessed as nuclei condensation at 1.25 to 10 uM after 48 hrs by DAPI staining-based fluorescence microscopy; format: functional, cell-based; outline: as §3
A549 [24] = assay: Induction of apoptosis in human A549 cells assessed as chromatin condensation at 10 uM after 48 hrs by AO/EB double staining based fluorescence microscopy; format: functional, cell-based; outline: as §2
A549 [25] = assay: Induction of apoptosis in human A549 cells assessed as late apoptotic cells at 5 uM after 48 hrs by Annexin-V/propidium iodide staining based flow cytometry (reference value: 0.71%); format: functional
A549 [26] = assay: Cell cycle arrest in human A549 cells assessed as accumulation at sub G1 phase at 10 uM after 48 hrs by propidium iodide-staining based flow cytometry (reference value: 4.52 +/- 2.47%); format: functional
A549 [27] = assay: Induction of mitochondrial membrane potential loss in human A549 cells assessed as depolarized cell population at 10 uM after 24 hrs by JC-1-dye based flow-cytometry (reference value: 8.31 +/- 3.72%)
A549 [28] = assay: Induction of apoptosis in human A549 cells assessed as necrotic cells at 10 uM after 48 hrs by Annexin-V/propidium iodide staining based flow cytometry (reference value: 0.63%); format: functional
A549 [29] = assay: Cytotoxicity against human A549 cells assessed as reduction in cell viability by measuring cell shrinkage at 1.25 to 10 uM after 48 hrs by phase contrast microscopy; format: functional, cell-based
Outline: (§4)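 A549 cells (1×10^5 cells/mL) were plated in 6-well plates and left to adhere overnight. They were then incubated 48 h with 1.25, 2.5, 5.0 or 10.0 μM and examined for morphological changes by phase contrast microscopy at 200X.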

HCT-116 = assay: Cytotoxicity against human HCT116 cells assessed as cell growth inhibition after 48 hrs by MTT assay; format: functional, cell-based; conditions: HCT-116, 48 h; outline: as §1
A549 [30] = assay: Induction of apoptosis in human A549 cells assessed as necrotic cells at 1.25 uM after 48 hrs by Annexin-V/propidium iodide staining based flow cytometry (reference value: 0.63%); format: functional
MCF7 = assay: Cytotoxicity against human MCF7 cells assessed as cell growth inhibition after 48 hrs by MTT assay; format: functional, cell-based; conditions: MCF7, 48 h; outline: as §1
A549 [31] = assay: Cytotoxicity against human A549 cells assessed as reduction in cell viability by measuring cell detachment at 1.25 to 10 uM after 48 hrs by phase contrast microscopy; format: functional, cell-based; outline: as §4
A549 [32] = assay: Induction of apoptosis in human A549 cells assessed as early apoptotic cells at 5 uM after 48 hrs by Annexin-V/propidium iodide staining based flow cytometry (reference value: 5.27%); format: functional
A549 [33] = assay: Induction of apoptosis in human A549 cells assessed as membrane blebbing at 10 uM after 48 hrs by AO/EB double staining based fluorescence microscopy; format: functional, cell-based; outline: as §2

Work on `COc1cc2c3c(c4cc(OC)c(OC)cc4c2cc1OC)C(c1ccc2c(c1)OCO2)CC(=O)N3` (stereo not drawn) yielded an IC50 (A549 [1]) of 3.17 µM, an Activity (A549 [2]) of 0.01% and a viability at 2.5 µM (A549 [3]) of 81.8%. The viability at 10 µM (A549 [4]) was 47.5%, the Activity (A549 [5]) was 50.6% and the Activity (A549 [6]) was “Dose-dependent effect”. For the same compound, the Activity (A549 [7]) was “Active”, the Activity (A549 [8]) was “Active” and the IC50 (PC-3) was 12.1 µM. The Activity (A549 [9]) was “Active”, the IC50 (HT-29) was 7.84 µM and the Activity (A549 [10]) was 9.5%. The viability at 1.25 µM (A549 [11]) was 89.1%, the Activity (A549 [12]) was “Dose-dependent effect” and the Activity (A549 [13]) was “Dose-dependent effect”. For the same compound, the Activity (A549 [14]) was 17.3%, the Activity (A549 [15]) was 0.85% and the viability at 5 µM (A549 [16]) was 74.2%. The Activity (A549 [17]) was 1.93%, the Activity (A549 [18]) was “Dose-dependent effect” and the Activity (A549 [19]) was 61.2%. The IC50 [20] was 5.15 µM, the Activity (A549 [21]) was 1.32% and the Activity (A549 [22]) was 0.01%. The IC50 (DU-145) was 17.5 µM, the Activity (A549 [23]) was “Active” and the Activity (A549 [24]) was “Active”. For the same compound, the Activity (A549 [25]) was 0.92%, the Activity (A549 [26]) was 31.22% and the Activity (A549 [27]) was 79.8%. For the same compound, the Activity (A549 [28]) was 0.01%, the Activity (A549 [29]) was “Dose-dependent effect” and the IC50 (HCT-116) was 7.61 µM. For the same compound, the Activity (A549 [30]) was 0.09%, the IC50 (MCF7) was 9.59 µM and the Activity (A549 [31]) was “Dose-dependent effect”. The Activity (A549 [32]) was 24.86% and the Activity (A549 [33]) was “Active”.
